Among the data in ChEMBL document CHEMBL1123282, “Antiinflammatory activity of substituted 6-hydroxypyrimido[2,1-f]purine-2,4,8(1H,3H,9H)-triones. Atypical nonsteroidal antiinflammatory agents” (J Med Chem, 1986) are Inhibition, inhibition in vivo and inhibition values, retold here.

The test system of assay [1] is Rattus norvegicus. Nature of the assay: In vivo antiinflammatory activity against rats by RPAR(reverse passive Arthus reaction) synovitis method. Details: concentration or dose not given beside the values. It is filed as functional. In outline:
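Lewis rats, oral drug or placebo 1 h before iv BSA (2.28 mg in saline), then intraarticular rabbit anti-BSA (0.54 mg) into one knee and saline into the other, under light anesthesia. Second oral dose at 3 h; the total of both doses is the calculated dose. About 17 h after induction, subpatellar tissue with synovium is excised and weighed. Response is antibody-minus-saline knee weight, tested by analysis of variance.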

Assay [2] deals with Rattus norvegicus. Nature of the assay: Tested in vivo for antiinflammatory activity against chronic adjuvant arthritic rat by prophylactic inhibition 1 degree paw after peroral administration of 10 mg/kg of dose. It is filed as functional. Conditions: route oral. In outline: (§1)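 Prophylactic regimen, rats. Adjuvant is heat-killed Mycobacterium tuberculosis ground to a fine powder in paraffin oil (6 mg/mL); 0.1 mL is injected into the left hind paw. Oral drug is given 1 h before adjuvant challenge, then for 21 consecutive days; controls receive methyl cellulose. Left (1°) and right (2°) hind paw volumes are measured by plethysmograph.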

Assay [3] concerns Rattus norvegicus. The assay can be described thus: Tested in vivo for antiinflammatory activity against chronic adjuvant arthritic rat by prophylactic inhibition 2 degree paw after peroral administration of 10 mg/kg of dose. It is filed as functional. Conditions: route oral. In outline: as §1
Assay [4] addresses T1, Polyunsaturated fatty acid 5-lipoxygenase (Rattus norvegicus) (UniProt P12527).
T1 sequence (whole entry): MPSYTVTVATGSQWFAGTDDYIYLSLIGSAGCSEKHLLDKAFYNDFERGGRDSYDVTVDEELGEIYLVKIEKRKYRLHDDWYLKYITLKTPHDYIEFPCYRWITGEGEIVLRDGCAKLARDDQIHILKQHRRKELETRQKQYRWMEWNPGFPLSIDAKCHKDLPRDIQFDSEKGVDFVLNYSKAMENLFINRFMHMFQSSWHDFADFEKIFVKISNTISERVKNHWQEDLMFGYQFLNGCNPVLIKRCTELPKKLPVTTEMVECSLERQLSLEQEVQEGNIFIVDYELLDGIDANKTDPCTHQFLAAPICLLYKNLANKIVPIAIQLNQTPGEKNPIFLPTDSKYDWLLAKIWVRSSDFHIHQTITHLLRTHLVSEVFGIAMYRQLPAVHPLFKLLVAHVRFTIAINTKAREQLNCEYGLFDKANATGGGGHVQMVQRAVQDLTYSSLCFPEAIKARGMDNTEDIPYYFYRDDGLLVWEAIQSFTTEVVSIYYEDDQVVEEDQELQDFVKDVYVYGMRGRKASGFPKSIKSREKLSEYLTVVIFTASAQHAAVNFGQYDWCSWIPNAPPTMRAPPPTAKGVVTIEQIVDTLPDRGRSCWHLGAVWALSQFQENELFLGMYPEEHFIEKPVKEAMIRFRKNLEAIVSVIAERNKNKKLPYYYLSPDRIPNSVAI
The assay can be described thus: In vitro inhibitory activity against Lipoxygenase in rat neutrophils at a dose of 50 uM. The gist of the method:
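Neutrophils come from the 4 h pleural exudate of male Wistar-Lewis rats given iv BSA plus intrapleural rabbit anti-BSA IgG. Cells are washed, red cells lysed with NH4Cl, and resuspended at about 5×10^6 cells/0.1 mL in Tris pH 7.4 with NaCl and 1 mM CaCl2. Cells are preincubated with compound 4 min at room temperature.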

The target in assay [5] is Cyclooxygenase (Rattus norvegicus) (UniProt P35355+Q63921). Nature of the assay: In vitro inhibitory activity against Prostaglandin G/H synthase in rat neutrophils at a dose of 50 uM.

Where “and” joins values, the source holds several entries; their conditions need not be identical. Identical values can stand only once.

With `CC(C)c1c(O)n(CCc2ccccc2)c2nc3c(c(=O)n(C)c(=O)n3C)n2c1=O`, in assay [1], the Inhibition (commonly the relative decrease from the control value, in per cent) is 17%. With `CCCCC1C(=O)N(Cc2ccccc2)c2nc3ncncc3n2C1=O` (stereo unspecified), the inhibition in vivo (as a rule, the percentage by which the read-out fell short of the control) at 10 mg/kg in assay [2] was 0%; in assay [3], 26%. In addition, the Inhibition in assay [1] turned out to be 21%. In assay [1], `CCO/C(O)=c1\c(=O)n(Cc2ccccc2)c2nc3c(c(=O)n(C)c(=O)n3C)n2c1=O` returned an Inhibition of 0%.

`CCOCCc1c(O)n(Cc2ccccc2)c2nc3c(c(=O)n(C)c(=O)n3C)n2c1=O`: the Inhibition in assay [1] was determined as 8%. Still for that read-out and setting: then `CC(C)Cc1c(O)n(-c2ccccc2)c2nc3c(c(=O)n(C)c(=O)n3C)n2c1=O`, with 16%; and `CCCCc1c(O)n(Cc2ccccc2)c2nccn2c1=O`, with 17%; and `CCCc1c(O)n(Cc2ccc(Cl)cc2)c2nc3c(c(=O)n(C)c(=O)n3C)n2c1=O`, with 53%. `CCCc1c(O)n(-c2ccccc2)c2nc3c(c(=O)n(C)c(=O)n3C)n2c1=O` yielded an Inhibition in assay [1] of 11%. On the same count and under the same terms, with `Cc1c(O)n(-c2ccccc2)c2nc3c(c(=O)n(C)c(=O)n3C)n2c1=O` the figure was 14%; with `CC(=O)OCCc1c(O)n(Cc2ccccc2)c2nc3c(c(=O)n(C)c(=O)n3C)n2c1=O`, 1%; with `CC(C)Cc1c(O)n(Cc2ccccc2)c2nc3c(c(=O)n(C)c(=O)n3C)n2c1=O`, 17%. `C/C=C/Cc1c(O)n(Cc2ccccc2)c2nc3c(c(=O)n(C)c(=O)n3C)n2c1=O`: the inhibition in vivo at 10 mg/kg came to 17% in assay [2] and 24% in assay [3]. Further, the inhibition (as a rule, the percentage by which the read-out fell short of the control) in assay [4] is 26% and 29%; in assay [5], 49%. For the same molecule, the Inhibition in assay [1] is reported as 12%.

The molecule `Cc1c(O)n(Cc2ccc(Cl)cc2)c2nc3c(c(=O)n(C)c(=O)n3C)n2c1=O` came in with an Inhibition in assay [1] of 28%.

As to `Cc1c(O)n(CCc2ccccc2)c2nc3c(c(=O)n(C)c(=O)n3C)n2c1=O`, the Inhibition in assay [1] is on record as 14%.

Regarding `CCCCn1c(=O)c2c(nc3n(CCc4ccccc4)c(O)c(CCC)c(=O)n23)n(CCCC)c1=O`, in assay [1], the Inhibition turned out to be 0%. On the same count and under the same terms, with `Cc1c(O)n(Cc2ccccc2)c2nc3c(c(=O)n(C)c(=O)n3C)n2c1=O` the figure was 8%; with `CCCCn1c(=O)c2c(nc3n(Cc4ccc(F)cc4)c(O)c(CCC)c(=O)n23)n(CCCC)c1=O`, 8%.

`CCCCc1c(O)n(-c2ccccc2)c2nc3c(c(=O)n(C)c(=O)n3C)n2c1=O` came in with an Inhibition in assay [1] of 11%.

Molecule `COC(=O)Cc1c(O)n(Cc2ccccc2)c2nc3c(c(=O)n(C)c(=O)n3C)n2c1=O` returned an Inhibition in assay [1] of 14%. `CCCc1c(O)n(-c2ccc(F)cc2)c2nc3c(c(=O)n(C)c(=O)n3C)n2c1=O`: the Inhibition in assay [1] is 27%. The same measure, in the same setting: with `CCCc1c(O)n(Cc2ccccn2)c2nc3c(c(=O)n(C)c(=O)n3C)n2c1=O` the figure was 17%. With `CCCCc1c(O)n(-c2ccc(F)cc2)c2nc3c(c(=O)n(C)c(=O)n3C)n2c1=O`, the inhibition in vivo at 10 mg/kg worked out at 29% in assay [2] and 35% in assay [3]. Further, in assay [1], the Inhibition was 26%.

In the case of `CCCc1c(O)n(Cc2cccs2)c2nc3c(c(=O)n(C)c(=O)n3C)n2c1=O`, the inhibition in vivo at 10 mg/kg in assay [2] amounted to 20%; in assay [3], 9%. Also, the Inhibition in assay [1] worked out at 9%. As to `Cn1c(=O)c2c(nc3n(Cc4ccccc4)c(O)c(CC(=O)O)c(=O)n23)n(C)c1=O`, the Inhibition in assay [1] stood at 11%. As to `Cn1c(=O)c2c(nc3n(Cc4ccccc4)c(O)c(N)c(=O)n23)n(C)c1=O`, the Inhibition in assay [1] amounted to 11%. Regarding `CN(C)CCc1c(O)n(Cc2ccccc2)c2nc3c(c(=O)n(C)c(=O)n3C)n2c1=O`, the Inhibition in assay [1] is reported as 0%. `CCCCn1c(=O)c2c(nc3n(Cc4ccccc4)c(O)c(C)c(=O)n23)n(CCCC)c1=O`: the Inhibition in assay [1] came to 27%. Same read-out and setting: then `CCS(=O)(=O)CCc1c(O)n(Cc2ccccc2)c2nc3c(c(=O)n(C)c(=O)n3C)n2c1=O`, with 6%. With `COc1ccc(Cn2c(O)c(CC=C(C)C)c(=O)n3c4c(=O)n(C)c(=O)n(C)c4nc23)cc1`, the inhibition in assay [4] was 0% and 15%; in assay [5], 73%. In assay [1], the Inhibition is 10%. Consider `CCCCc1c(O)n(Cc2ccc(Cl)c(Cl)c2)c2nc3c(c(=O)n(C)c(=O)n3C)n2c1=O`, for which the inhibition in vivo at 10 mg/kg in assay [2] was 0%; in assay [3], 17%. In addition, the Inhibition in assay [1] is recorded as 33%.

Molecule `Cn1c(=O)c2c(nc3n(Cc4ccccc4)c(O)c(CCO)c(=O)n23)n(C)c1=O` returned an Inhibition in assay [1] of 17%. On to `CCCc1c(O)n(CCc2ccccc2)c2nc3c(c(=O)n(C)c(=O)n3C)n2c1=O`, for which the inhibition in vivo at 10 mg/kg came to 14% in assay [2] and 38% in assay [3]. In assay [1], this molecule showed an Inhibition of 27%.

For `CCCCc1c(O)n(CC2CCCCC2)c2nc3c(c(=O)n(C)c(=O)n3C)n2c1=O`, the inhibition in vivo at 10 mg/kg in assay [2] was 11%; in assay [3] it was 34%. The Inhibition in assay [1] worked out at 25%. On to `Cn1c(=O)c2c(nc3n(Cc4ccccc4)c(O)c(C4C=CCCC4)c(=O)n23)n(C)c1=O` (stereo unspecified), for which the inhibition in vivo at 10 mg/kg in assay [2] was determined as 8%; in assay [3] it was 2%. The inhibition was 25% and 38% in assay [4]; 17% in assay [5]. Moreover, the Inhibition in assay [1] is reported as 25%.

In assay [1], `Cc1c(O)n(Cc2ccc(F)cc2)c2nc3c(c(=O)n(C)c(=O)n3C)n2c1=O` yielded an Inhibition of 36%.

For the molecule `CC[S+]([O-])CCc1c(O)n(Cc2ccccc2)c2nc3c(c(=O)n(C)c(=O)n3C)n2c1=O` (stereo unspecified), in assay [1], the Inhibition is given as 0%.

The molecule `CCCCn1c(=O)c2c(nc3n(Cc4ccccc4)c(O)c(CCC)c(=O)n23)n(CCCC)c1=O` yielded an Inhibition in assay [1] of 12%. Same read-out and setting: then `Cn1c(=O)c2c(nc3n(Cc4ccc(F)cc4)c(O)c(Cc4ccccc4)c(=O)n23)n(C)c1=O`, with 10%. Still for that read-out and setting: with `CC(C)c1c(O)n(Cc2ccccc2)c2nc3c(c(=O)n(C)c(=O)n3C)n2c1=O` the figure was 0%. Same read-out and setting: with `CCCc1c(O)n(Cc2ccc(OC)cc2)c2nc3c(c(=O)n(C)c(=O)n3C)n2c1=O` the figure was 11%; with `CC(=O)Nc1c(O)n(Cc2ccccc2)c2nc3c(c(=O)n(C)c(=O)n3C)n2c1=O`, 20%. As to `CCCCn1c(=O)c2c(nc3n(Cc4ccc(OC)cc4)c(O)c(CCC)c(=O)n23)n(CCCC)c1=O`, in assay [1], the Inhibition is 5%. Regarding `CCCCC1C(=O)N(Cc2ccccc2)c2nc3nccnc3n2C1=O` (stereo unspecified), the inhibition in vivo at 10 mg/kg in assay [2] was found to be 0%; in assay [3], 8%. The Inhibition in assay [1] was 15%. With `Cn1c(=O)c2c(nc3n(Cc4ccccc4)c(O)cc(=O)n23)n(C)c1=O`, in assay [1], the Inhibition stood at 11%. The same measure, in the same setting: then `CCCCc1c(O)n(Cc2ccc(F)cc2)c2nc3c(c(=O)n(CCCC)c(=O)n3CCCC)n2c1=O`, with 6%; and `Cn1c(=O)c2c(nc3n(Cc4ccccc4)c(O)c(Cc4ccccc4)c(=O)n23)n(C)c1=O`, with 16%. The same measure, in the same setting: with `CCCCC1C(=O)N(Cc2ccccc2)c2nc3ccccc3n2C1=O` (stereo unspecified) the figure was 0%. Consider `CCCCCCn1c(O)c(CCC)c(=O)n2c3c(=O)n(C)c(=O)n(C)c3nc12`, for which the inhibition in vivo at 10 mg/kg in assay [2] was 28%; in assay [3] it was 43%. In assay [1], the Inhibition worked out at 37%. `CCCCn1c(=O)c2c(nc3n(Cc4cccs4)c(O)c(CCC)c(=O)n23)n(CCCC)c1=O`: in assay [1], the Inhibition was 14%. Regarding `CCCCc1c(O)n(Cc2ccc(Cl)cc2Cl)c2nc3c(c(=O)n(C)c(=O)n3C)n2c1=O`, the results for the inhibition in vivo at 10 mg/kg in assay [2] and in assay [3] were 0% and 29%, respectively. This molecule also had an Inhibition in assay [1] of 31%.

Regarding `CCSCCc1c(O)n(Cc2ccccc2)c2nc3c(c(=O)n(C)c(=O)n3C)n2c1=O`, the Inhibition in assay [1] was 0%. Same read-out and setting: then `CCCc1c(OC)n2c3c(=O)n(C)c(=O)n(C)c3nc2n(Cc2ccccc2)c1=O`, with 17%; and `CCCCc1c(O)n(Cc2ccc(Cl)cc2)c2nc3c(c(=O)n(C)c(=O)n3C)n2c1=O`, with 16%.
